Assay results as given in ChEMBL document CHEMBL1134258, “NAC/MEA conjugate: a new potent antioxidant which increases the GSH level in various cell lines” (Bioorg Med Chem Lett, 2001).

Legend:
Homo sapiens [1] = species: Homo sapiens; test: Effective dose required to inhibit 70% of HIV-1 Ba-L-infected MDM''s at 0.01 uM; type: functional
[2] = Tested for cytotoxic concentration in human macrophage-derived monocytes (MDMs) at 24 hr treatment; type: cell-based
Outline: (§1)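 Human MDMs from donor PBMCs (elutriated monocytes, 7 days differentiation) exposed to the compound for 24 h or 12 days. Cytotoxicity read by neutral-red uptake; CC50 taken as the mean of three independent experiments, each in triplicate.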

Homo sapiens [3] = species: Homo sapiens; test: Effective dose required to inhibit 50% of HIV-1 Ba-L-infected MDM''s at 0.001 uM; type: functional
Homo sapiens [4] = species: Homo sapiens; test: Effective dose required to inhibit 90% of HIV-1 Ba-L-infected MDM''s at 0.001 uM; type: functional
Homo sapiens [5] = species: Homo sapiens; test: Effective dose required to inhibit 90% of HIV-1 Ba-L-infected MDM''s at 0.01 uM; type: functional
[6] = Effect on intracellular GSH content at 250 uM in human macrophage-derived monocytes (MDMs); type: functional
Outline: (§2)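 Human MDMs from healthy-donor PBMCs (Ficoll-Hypaque gradient; monocytes split from PBLs by countercurrent centrifugal elutriation; 7 days differentiation). Cultured in DMEM Glutamax with 10% heat-inactivated FCS plus penicillin/streptomycin/neomycin. Treated 24 h, then lysed; GSH measured by Griffith's method and normalised to protein (Bradford). Run in triplicate across five independent experiments (n=15).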

[7] = Percent increase in intracellular GSH level at 10 uM in 24 hr treated human macrophage-derived monocytes (MDMs); type: functional; outline: as §2
[8] = Percent increase in intracellular GSH level at 100 uM in 24 hr treated human macrophage-derived monocytes (MDMs); type: functional; outline: as §2
[9] = Percent increase in intracellular GSH level at 1000 uM in 24 hr treated human macrophage-derived monocytes (MDMs); type: functional; outline: as §2
[10] = Percent increase in intracellular GSH level at 250 uM in 24 hr treated human macrophage-derived monocytes (MDMs); type: functional; outline: as §2
Homo sapiens [11] = species: Homo sapiens; test: Effective dose required to inhibit 50% of HIV-1 Ba-L-infected MDM''s at 0.01 uM; type: functional
Homo sapiens [12] = species: Homo sapiens; test: Effective dose required to inhibit 70% of HIV-1 Ba-L-infected MDM''s at 0.001 uM; type: functional
Mus musculus = test: Tested for intraperitoneal lethal dose in OF1 mice after 30 days; type: functional; conditions: ip, 720 h
Outline: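 Mice (OF1) dosed intraperitoneally and followed for 30 days. LD50 derived by Probit analysis, with the dose range set in a preliminary study.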

[13] = Tested for cytotoxic concentration in human macrophage-derived monocytes (MDMs) after 12 days; type: cell-based; outline: as §1

Question: Which ED70 (Homo sapiens [1]) does the source give for `CC(=O)N[C@@H](CS)C(=O)NCCSC(C)=O` here?
Answer: The ED70 was 90 µM.

Question: And the CC50 at 24 h [2]?
Answer: Its CC50 at 24 h is over 5000 µM.

Question: And the ED50 (Homo sapiens [3])?
Answer: Its ED50 is 3 µM.

Question: What about the ED90 (Homo sapiens [4]) of the same molecule?
Answer: The ED90 was 75 µM.

Question: What about the ED90 (Homo sapiens [5]) of the same molecule?
Answer: Its ED90 is 190 µM.

Question: And the GSH [6]?
Answer: Its GSH is 480%.

Question: And the GSH [7]?
Answer: Its GSH is 0%.

Question: What about the GSH [8] of the same molecule?
Answer: Its GSH is 75%.

Question: What about the GSH [9] of the same molecule?
Answer: Its GSH is 140%.

Question: What about the GSH [10] of the same molecule?
Answer: The GSH was 165%.

Question: And the ED50 (Homo sapiens [11])?
Answer: Its ED50 is 50 µM.

Question: What about the ED70 (Homo sapiens [12]) of the same molecule?
Answer: The ED70 was 15 µM.

Question: And the LD50 (Mus musculus)?
Answer: Its LD50 is 700 mg/kg.

Question: What about the CC50 at 288 h [13] of the same molecule?
Answer: Its CC50 at 288 h is 635 µM.

Question: For `CC(=O)N[C@@H](CS)C(=O)O` [ACETYLCYSTEINE], which GSH [6] is on record?
Answer: Its GSH is 200%.

Question: With `NCCS` [CYSTEAMINE] as the molecule, how does the GSH [6] read?
Answer: Its GSH is 200%.

Question: Which GSH [6] does the source give for `CC(=O)N[C@@H](CS)C(=O)O.NCCS` here?
Answer: The GSH was 190%.
